Measurements from ChEMBL document CHEMBL4251739, “Rhodanine as a Potent Scaffold for the Development of Broad-Spectrum Metallo-β-lactamase Inhibitors” (ACS Med Chem Lett, 2018).
pIC50: −log10 of the molar value.

Tests used:
[1] = Inhibition of bacterial VIM2 expressed in Escherichia coli BL21(DE3) using cefazolin as substrate by spectrometric method; design: species or system Bacteria
Procedure, shortened: (§1)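 Purified enzymes, overexpressed and purified by earlier methods, assayed under steady-state conditions by UV spectrometry in 50 mM Tris, pH 7.0. Substrate for NDM-1, VIM-2 and L1 was cefazolin (50 µM), read at 262 nm. Substrate for ImiS was imipenem (60 µM), read at 300 nm. Inhibitor varied 0–50 µM; IC50 is the concentration giving 50% loss of activity.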

Bacteria [2] = experiment: Inhibition of bacterial ImiS expressed in Escherichia coli BL21(DE3) at 50 uM using imipenem as substrate by spectrometric method relative to control
[3] = Inhibition of bacterial L1 expressed in Escherichia coli BL21(DE3) using cefazolin as substrate by spectrometric method; design: species or system Bacteria; procedure, shortened: as §1
Bacteria [4] = experiment: Inhibition of bacterial NDM1 expressed in Escherichia coli BL21(DE3) at 50 uM using cefazolin as substrate by spectrometric method relative to control
Bacteria [5] = experiment: Inhibition of bacterial NDM1 expressed in Escherichia coli DH10B assessed as potentiation of cefazolin-induced antibacterial activity by measuring cefazolin MIC at 32 ug/ml after 16 hrs by broth micro-dilution method (reference value: 8 ug/ml)
Bacteria [6] = experiment: Inhibition of bacterial VIM2 expressed in Escherichia coli DH10B assessed as potentiation of cefazolin-induced antibacterial activity by measuring cefazolin MIC at 32 ug/ml after 16 hrs by broth micro-dilution method (reference value: 512 ug/ml)
Bacteria [7] = experiment: Inhibition of bacterial ImiS expressed in Escherichia coli DH10B assessed as potentiation of imipenem-induced antibacterial activity by measuring imipenem MIC at 32 ug/ml after 16 hrs by broth micro-dilution method (reference value: 2 ug/ml)
Bacteria [8] = experiment: Inhibition of bacterial L1 expressed in Escherichia coli DH10B assessed as potentiation of cefazolin-induced antibacterial activity by measuring cefazolin MIC at 32 ug/ml after 16 hrs by broth micro-dilution method (reference value: 32 ug/ml)
Procedure, shortened: (§2)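 Dose-dependent cefazolin MIC assay against E. coli DH10B expressing L1 from a pBCSK plasmid, with varied inhibitor doses up to 256 µg/mL. Fold decrease in MIC was taken relative to cefazolin alone. Medium pH was monitored during the assay.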

Bacteria [9] = experiment: Inhibition of bacterial VIM2 expressed in Escherichia coli BL21(DE3) at 50 uM using cefazolin as substrate by spectrometric method relative to control
Bacteria [10] = experiment: Inhibition of bacterial L1 expressed in Escherichia coli DH10B assessed as potentiation of cefazolin-induced antibacterial activity by measuring fold reduction in cefazolin MIC at 32 ug/ml after 16 hrs by broth micro-dilution method relative to cefazolin alone; procedure, shortened: as §2
[11] = Cytotoxicity against mouse L929 cells assessed as cell viability up to 200 uM after 48 hrs by CCK8 assay relative to control; assay type: cell-based; conditions: read-out: Activity
Procedure, shortened: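 Mouse fibroblast L929 cells exposed to inhibitors at 12.5, 25, 50, 100, 200 and 400 µM working concentrations; percentage of cells maintaining viability measured.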

[12] = Inhibition of bacterial ImiS expressed in Escherichia coli BL21(DE3) using imipenem as substrate by spectrometric method; design: species or system Bacteria; procedure, shortened: as §1
[13] = Inhibition of bacterial NDM1 expressed in Escherichia coli BL21(DE3) using cefazolin as substrate by spectrometric method; design: species or system Bacteria; procedure, shortened: as §1
Bacteria [14] = experiment: Inhibition of bacterial NDM1 expressed in Escherichia coli DH10B assessed as potentiation of cefazolin-induced antibacterial activity by measuring fold reduction in cefazolin MIC at 32 ug/ml after 16 hrs by broth micro-dilution method relative to cefazolin alone
Bacteria [15] = experiment: Inhibition of bacterial VIM2 expressed in Escherichia coli DH10B assessed as potentiation of cefazolin-induced antibacterial activity by measuring fold reduction in cefazolin MIC at 32 ug/ml after 16 hrs by broth micro-dilution method relative to cefazolin alone

Row | Structure (SMILES) | pIC50 [1] | inhibition (Bacteria [2]) [%] | pIC50 [3] | inhibition (Bacteria [4]) [%] | MIC (Bacteria [5]) [mg/L] | MIC (Bacteria [6]) [mg/L] | MIC (Bacteria [7]) [mg/L] | MIC (Bacteria [8]) [mg/L] | inhibition (Bacteria [9]) [%] | fold change (FC) (Bacteria [10]) | pIC50 [12] | pIC50 [13] | fold change (FC) (Bacteria [14]) | fold change (FC) (Bacteria [15]) | viability at 48 h [11] [%]
1 | COc1ccc(/C=C(\S)C(=O)O)cc1 | 5.33 | < 50 | 6.49 | < 50 | 16 | 256 | 2 | 16 |  |  |  |  |  |  | 
2 | O=C(O)CN1C(=O)/C(=C/c2cccs2)SC1=S |  | < 50 | 6.11 | < 50 | 8 | 512 | 2 | 8 | < 50 |  |  |  |  |  | 
3 | O=C(O)CN1C(=O)/C(=C/c2ccc3ccccc3c2)SC1=S |  | < 50 | 6.43 | < 50 | 16 | 512 | 2 | 8 | < 50 |  |  |  |  |  | 
4 | O=C(O)c1ccc(N2C(=O)/C(=C/c3ccc(Cl)cc3)SC2=S)cc1 | 5.44 |  | 7.15 |  | 1 | 128 | 1 | 8 |  |  | 5.11 | 4.91 | 4 to 8 | 4 | 
5 | O=C(O)c1ccc(N2C(=O)/C(=C/c3ccccc3)SC2=S)cc1 |  |  | 6.68 |  | 1 | 512 | 1 | 8 | < 50 |  | 4.74 | 5.06 | 4 to 8 |  | 
6 | O=C(O)c1ccc(N2C(=O)/C(=C/c3ccc4ccccc4c3)SC2=S)cc1 | 5.72 |  | 6.92 | < 50 | > 64 | 128 | 1 | 8 |  |  | 4.78 |  |  | 4 | 
7 | O=C(O)CN1C(=O)/C(=C/c2cccc3ccccc23)SC1=S | 4.55 | < 50 | 6.55 | < 50 | 8 | 512 | 1 | 8 |  |  |  |  |  |  | 
8 | O=C(O)CN1C(=O)/C(=C/c2ccc(Cl)cc2)SC1=S | 4.82 | < 50 | 6.66 | < 50 | 8 | 512 | 2 | 8 |  |  |  |  |  |  | 
9 | O=C(O)c1ccc(N2C(=O)/C(=C/c3ccc(Cl)cc3Cl)SC2=S)cc1 | 5.46 |  | 7.52 |  | 1 | 128 | 1 | 8 |  |  | 5.12 | 4.97 | 4 to 8 | 4 | 
10 | O=C(O)c1ccc(N2C(=O)/C(=C/c3ccc(F)cc3)SC2=S)cc1 | 5.16 |  | 7.10 |  | 2 | 256 | 1 | 8 |  |  | 5.44 | 5.08 |  |  | 

Continued by rising pIC50 [3], values first:

Row | pIC50 [1] | inhibition (Bacteria [2]) [%] | pIC50 [3] | inhibition (Bacteria [4]) [%] | MIC (Bacteria [5]) [mg/L] | MIC (Bacteria [6]) [mg/L] | MIC (Bacteria [7]) [mg/L] | MIC (Bacteria [8]) [mg/L] | inhibition (Bacteria [9]) [%] | fold change (FC) (Bacteria [10]) | pIC50 [12] | pIC50 [13] | fold change (FC) (Bacteria [14]) | fold change (FC) (Bacteria [15]) | Structure (SMILES) | viability at 48 h [11] [%]
11 |  | < 50 | 5.77 |  | 8 | 512 | 2 | 8 | < 50 |  |  | 4.33 |  |  | O=C(O)CN1C(=O)/C(=C/c2ccco2)SC1=S | 
12 |  | < 50 | 6.22 |  | 4 | 512 | 2 | 8 | < 50 |  |  | 4.60 |  |  | COc1ccc(/C=C2\SC(=S)N(CC(=O)O)C2=O)cc1 | 
13 |  | < 50 | 6.23 |  | 4 | 512 | 1 | 8 | < 50 |  |  | 4.84 |  |  | O=C(O)c1ccc(N2C(=O)/C(=C/c3cccs3)SC2=S)cc1 | 
14 |  | < 50 | 6.49 | < 50 | 8 | 256 | 2 | 8 | < 50 |  |  |  |  |  | O=C(O)CN1C(=O)/C(=C/c2ccccc2)SC1=S | 
15 | 4.77 | < 50 | 6.66 |  | 4 | 256 | 2 | 4 |  | 8 |  | 4.56 |  |  | O=C(O)CN1C(=O)/C(=C/c2ccccc2[N+](=O)[O-])SC1=S | 80
16 | 6.04 | < 50 | 6.68 |  | 2 | 128 | 2 | 8 |  |  |  | 5.95 | 4 to 8 | 4 | O=C(O)c1ccc(N2C(=O)/C(=C/c3ccccn3)SC2=S)cc1 | 
17 | 4.84 | < 50 | 6.70 |  | 4 | 256 | 2 | 8 |  |  |  | 4.81 |  |  | O=C(O)CN1C(=O)/C(=C/c2ccc(F)cc2)SC1=S | 
18 |  | < 50 | 6.74 |  | 4 | 512 | 1 | 8 | < 50 |  |  | 6.16 |  |  | O=C(O)c1ccc(N2C(=O)/C(=C/c3ccco3)SC2=S)cc1 | 
19 |  |  | 6.80 | < 50 | 8 | 512 | 2 | 8 | < 50 |  | 4.72 |  |  |  | O=C(O)CN1C(=O)/C(=C/c2ccccn2)SC1=S | 
20 | 4.90 | < 50 | 6.96 |  | 4 | 256 | 1 | 8 |  |  |  | 4.84 |  |  | O=C(O)CN1C(=O)/C(=C/c2ccc(C(F)(F)F)cc2)SC1=S | 
21 |  | < 50 | 7.00 | < 50 | 8 | 512 | 1 | 4 | < 50 | 8 |  |  |  |  | O=C(O)CN1C(=O)/C(=C/c2ccc([N+](=O)[O-])cc2[N+](=O)[O-])SC1=S | 80
22 |  |  | 7.00 | < 50 | 8 | 512 | 1 | 8 | < 50 |  | 5.16 |  |  |  | O=C(O)c1ccc(N2C(=O)/C(=C/c3cccc4ccccc34)SC2=S)cc1 | 
23 | 4.60 | < 50 | 7.10 |  | 4 | 256 | 4 | 16 |  |  |  | 4.67 |  |  | O=C(O)CN1C(=O)/C(=C/c2ccc(Cl)cc2Cl)SC1=S | 
24 | 5.63 |  | 7.15 |  | 4 | 128 | 1 | 8 |  |  | 5.11 | 4.97 |  | 4 | O=C(O)c1ccc(N2C(=O)/C(=C/c3ccc(C(F)(F)F)cc3)SC2=S)cc1 | 
